From ChEMBL document CHEMBL4680184, “Simple amphiphilic α-hydrazido acids: Rational design, synthesis, and in vitro bioactivity profile of a novel class of potential antimicrobial compounds” (Eur J Med Chem, 2020)
≈ marks a conversion by molar mass, not a printed value.

Key:
Enterococcus faecalis [1] = test: Antibacterial activity against Enterococcus faecalis ATCC 29212 assessed as inhibition of visible growth after 24 hrs by broth microdilution method; assay type: functional
Summary of the method: (§1)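 Compounds dissolved in sterile water at the highest achievable concentration, then serially diluted in Mueller-Hinton II broth per CLSI broth microdilution. Strains grown 6 h in BHI, diluted in MHII to 1 × 10^6 cfu/mL final. Aerobic incubation 37 °C, 24 h; tetracycline internal control; bacteria-only growth controls. MIC = lowest concentration with no visible growth; triplicate.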

Enterococcus faecium = test: Antibacterial activity against Enterococcus faecium 135562 (35C) assessed as inhibition of visible growth after 24 hrs by broth microdilution method; assay type: functional; summary of the method: as §1
Staphylococcus aureus [2] = test: Antibacterial activity against Staphylococcus aureus ATCC 29213 assessed as inhibition of visible growth after 24 hrs by broth microdilution method; assay type: functional; summary of the method: as §1
Escherichia coli [3] = test: Antibacterial activity against Escherichia coli ATCC 25922 assessed as inhibition of visible growth after 24 hrs by broth microdilution method; assay type: functional; summary of the method: as §1
Pseudomonas aeruginosa = test: Antibacterial activity against Pseudomonas aeruginosa ATCC 27853 assessed as inhibition of visible growth after 24 hrs by broth microdilution method; assay type: functional; summary of the method: as §1
[4] = Hemolytic activity against human erythrocytes measured after 1 hr by microplate reader based spectrophotometric analysis; assay type: ADME, cell-based, Erythrocyte
Summary of the method: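 Heparinized fresh human blood washed three times in PBS pH 7.4 (1000 g, 10 min), resuspended ~20 vol %. Equal volume with 1:2 serial dilutions of compound in PBS, 1 h at 37 °C; PBS and 0.2 vol % Triton X-100 controls. Supernatant diluted 1:60, A350 read. HC50 from three- or four-parameter Hill fit; mean of three replicates.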

[5] = Therapeutic index, ratio of HC50 for human erythrocytes to MIC for Staphylococcus aureus ATCC 29213; assay type: toxicity; details: read-out: TI
[6] = Therapeutic index, ratio of HC50 for human erythrocytes to MIC for Escherichia coli ATCC 25922; assay type: toxicity; details: read-out: TI
[7] = Retention time of the compound by RP-HPLC analysis; assay type: physicochemical
Summary of the method: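 RP-HPLC on C18 column (5 µm, 200 × 4.6 mm), 0.5 mL/min; hydrochlorides at 0.5–1 mg/mL in water:2-propanol 70:30, gradient to 10:90 over 40 min, then 20 min at 10:90. Adjusted retention time = instrumental retention time minus hold-up time.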

Staphylococcus aureus [8] = test: Antibacterial activity against linezolid-methicillin-resistant Staphylococcus aureus AOUC 0915 assessed as inhibition of visible growth after 24 hrs by broth microdilution method; assay type: functional
Summary of the method: (§2)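 Broth microdilution per CLSI: strains grown 6 h in BHI broth, diluted in Mueller-Hinton II broth to 1 × 10^6 cfu/mL, mixed 1:1 with serial dilutions of compound in MHII (compounds dissolved in sterile water); aerobic incubation 37 °C, 24 h. MIC = lowest concentration with no visible growth. Tetracycline internal control; triplicate.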

Enterococcus faecalis [9] = test: Antibacterial activity against Enterococcus faecalis ATCC 29212; assay type: functional; summary of the method: as §1
Staphylococcus aureus [10] = test: Antibacterial activity against Staphylococcus aureus ATCC 29213; assay type: functional; summary of the method: as §2
Escherichia coli [11] = test: Antibacterial activity against gentamicin-colistin-resistant Escherichia coli 288328 assessed as inhibition of visible growth after 24 hrs by broth microdilution method; assay type: functional; summary of the method: as §2
Escherichia coli [12] = test: Antibacterial activity against Escherichia coli ATCC 25922; assay type: functional; summary of the method: as §2

| Compound | MIC (Enterococcus faecalis [1]) [µg/mL] | MIC (Enterococcus faecium) [µg/mL] | MIC (Staphylococcus aureus [2]) [µg/mL] | MIC (Escherichia coli [3]) [µg/mL] | MIC (Pseudomonas aeruginosa) [µg/mL] | HC50 at 1 h [4] [µg/mL] | selectivity ratio [5] | selectivity ratio [6] | Retention_time [7] [min] | MIC (Staphylococcus aureus [8]) [µg/mL] | MIC (Enterococcus faecalis [9]) [µg/mL] | MIC (Staphylococcus aureus [10]) [µg/mL] | MIC (Escherichia coli [11]) [µg/mL] | MIC (Escherichia coli [12]) [µg/mL] |
| --- | --- | --- | --- | --- | --- | --- | --- | --- | --- | --- | --- | --- | --- | --- |
| CCCCCCCCCCCCCCCCCC(=O)NN(CC(=O)NCCCCCCCCCCCC)C(=O)CN.Cl | 512 | 256 | 256 | 512 | 512 | 124 | 0.5 | 0.2 | 35.8 | – | – | – | – | – |
| CCCCCCCC(=O)NN(CC(=O)NCCC)C(=O)CN.Cl | 1020 | 1020 | 1020 | 1020 | 2050 | 433 | 0.4 | 0.4 | 5.2 | – | – | – | – | – |
| CCCCCCCCNC(=O)CN(NC(C)=O)C(=O)CN.Cl | 256 | 128 | 128 | 256 | 256 | 223 | 1.7 | 0.9 | 9.3 | – | – | – | – | – |
| CCCCCCCCCCCCNC(=O)CN(NC(=O)CCCCCCC)C(=O)CN.Cl | 32 | 16 | 64 | 256 | 512 | 367 | 5.7 | 1.4 | 24 | – | – | – | – | – |
| COc1cccc(OC)c1C(=O)N[C@@H]1C(=O)N2[C@@H]1SC(C)(C)[C@@H]2C(=O)O [METHICILLIN] | – | – | – | – | – | – | – | – | – | > 1020 | > 16 | 0.5 (≈ 1.31 µM) | – | – |
| CCCCCCCCCCCCCCCCCCNC(=O)CN(NC(=O)OCc1ccccc1)C(=O)CN.Cl | 512 | 256 | 512 | 512 | 512 | 243 | 0.5 | 0.5 | 30.9 | – | – | – | – | – |
| CCCNC(=O)CN(NC(=O)OCc1ccccc1)C(=O)CN.Cl | 1020 | 512 | 512 | 512 | 512 | 775 | 1.5 | 1.5 | 3.4 | – | – | – | – | – |
| CCCCCCCCCCCC(=O)NN(CC(=O)NCCCCCCCC)C(=O)CN.Cl | 16 | 8 | 64 | 128 | 128 | 486 | 7.6 | 3.8 | 23.5 | – | – | – | – | – |
| CCCNC(=O)CN(NC(C)=O)C(=O)CN.O=C(O)C(F)(F)F | 2050 | 2050 | 1020 | 2050 | 2050 | 2700 | 2.6 | 1.3 | 0.3 | – | – | – | – | – |
| CCCCCCCCCCCCCCCCCC(=O)NN(CC(=O)NCCCCCCCC)C(=O)CN.Cl | 512 | 64 | 128 | 512 | 512 | 200 | 1.6 | 0.4 | 32.2 | – | – | – | – | – |
| CCCCCCCCCCCCNC(=O)CN(C(=O)CN)N(C)C(=O)C(C)(C)C | 16 (≈ 38.8 µM) | 16 (≈ 38.8 µM) | 16 (≈ 38.8 µM) | 64 (≈ 155 µM) | 512 (≈ 1240 µM) | – | – | – | 18.9 | – | – | – | – | – |
| CCCCCCCCNC(=O)CN(NC(=O)OCc1ccccc1)C(=O)CN.Cl | 128 | 64 | 64 | 64 | 128 | 189 | 3 | 3 | 14.3 | – | – | – | – | – |
| GENTAMICIN | – | – | – | – | – | – | – | – | – | – | 4 | 0.12 | 128 | 0.25 |
| CCCCCCCCNC(=O)CN(C(=O)CN)N(C)C(C)=O | 1020 (≈ 3260 µM) | 1020 (≈ 3260 µM) | 2050 (≈ 6510 µM) | 2050 (≈ 6510 µM) | 2050 (≈ 6510 µM) | – | – | – | 9.1 | – | – | – | – | – |
| CCCCCCCCCCCCCCCCCCNC(=O)CN(NC(=O)CCCCCCC)C(=O)CN.Cl | > 256 | > 256 | > 256 | > 256 | > 256 | 267 | < 1 | < 1 | 33.1 | – | – | – | – | – |
| CCCCCCCCCCCCCCCCCC(=O)NN(CC(=O)NCCC)C(=O)CN.Cl | 32 | 16 | 64 | 512 | 512 | 234 | 3.7 | 0.5 | 26.5 | – | – | – | – | – |
| CCCCCCCCCCCCNC(=O)CN(C(=O)CN)N(C)C(=O)OCc1ccccc1 | 8 (≈ 17.3 µM) | 8 (≈ 17.3 µM) | 8 (≈ 17.3 µM) | 64 (≈ 138 µM) | 512 (≈ 1110 µM) | – | – | – | 20.7 | – | – | – | – | – |
| CCCCCCCCCCCC(=O)NN(CC(=O)NCCC)C(=O)CN.Cl | 64 | 64 | 64 | 64 | 64 | 167 | 2.6 | 2.6 | 16.6 | – | – | – | – | – |
| CCCCCCCCNC(=O)CN(C(=O)CN)N(C)C(=O)OCc1ccccc1 | 128 (≈ 315 µM) | 128 (≈ 315 µM) | 128 (≈ 315 µM) | 128 (≈ 315 µM) | 256 (≈ 630 µM) | – | – | – | 13.8 | – | – | – | – | – |
| CCCCCCCCCCCCCCCCCCNC(=O)CN(NC(C)=O)C(=O)CN.Cl | 32 | 32 | 256 | 512 | 512 | 228 | 0.9 | 0.5 | 28 | – | – | – | – | – |
| CCCCCCCCNC(=O)CN(NC(=O)C(C)(C)C)C(=O)CN.Cl | 256 | 256 | 512 | 256 | 512 | 775 | 1.5 | 3 | 11.7 | – | – | – | – | – |
| CCCCCCCCCCCCNC(=O)CN(C(=O)CN)N(C)C(C)=O | 32 (≈ 86.4 µM) | 32 (≈ 86.4 µM) | 64 (≈ 173 µM) | 128 (≈ 345 µM) | 256 (≈ 691 µM) | – | – | – | 17.1 | – | – | – | – | – |
| CCCCCCCCCCCCNC(=O)CN(NC(=O)CCCCCCCCCCC)C(=O)CN.Cl | 128 | 128 | > 128 | > 128 | > 128 | 438 | < 3.4 | < 3.4 | 29.1 | – | – | – | – | – |
| CCCCCCCCCCCCNC(=O)CN(NC(C)=O)C(=O)CN.Cl | 32 | 32 | 64 | 64 | 64 | 127 | 2 | 2 | 17.5 | – | – | – | – | – |
| CCCCCCCCCCCCNC(=O)CN(NC(=O)OCc1ccccc1)C(=O)CN.Cl | 16 | 8 | 8 | 32 | 128 | 86 | 11 | 2.7 | 21.2 | – | – | – | – | – |
| CCCCCCCCNC(=O)CN(NC(=O)c1ccccc1)C(=O)CN.Cl | 128 | 128 | 128 | 128 | 128 | 368 | 2.9 | 2.9 | 12.3 | – | – | – | – | – |
| CCCCCCCCCCCCCCCCCCNC(=O)CN(NC(=O)CCCCCCCCCCCCCCCCC)C(=O)CN.Cl | – | – | – | – | – | – | – | – | 41.8 | – | – | – | – | – |
| CCCCCCCCNC(=O)CN(C(=O)CN)N(C)C(=O)C(C)(C)C | 512 (≈ 1440 µM) | 512 (≈ 1440 µM) | 512 (≈ 1440 µM) | 256 (≈ 718 µM) | 512 (≈ 1440 µM) | – | – | – | 11.7 | – | – | – | – | – |
| CCCCCCCCCCCCCCCCCCNC(=O)CN(NC(=O)CCCCCCCCCCC)C(=O)CN.Cl | 512 | 512 | 256 | > 512 | 512 | 364 | 1.4 | < 0.7 | 35.9 | – | – | – | – | – |
